# Measured values reported in the RNAGym collection of RNA variant scans (doi:10.1126/science.aae0568).
# Variants at the floor of the assay were thinned out.
# B1: tRNA (parent)
# chain: GUUCCGUUGGCGUAAUGGUAACGCGUCUCCCUCCUAAGGAGAAGACUGCGGGUUCGAGUCCCGUACGGAACG
# Variants of: B1
# Assay: yeast fitness relative to wild type (ratio to wild type); higher = fitter; tRNA-Arg(CCU), competitive growth, 37 C, YPD
# Summary of the method: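 Variants of the tRNA-Arg(CCU) gene were chemically synthesised with a 3% per-site mutation rate across 69 sites and placed at the native genomic locus in Saccharomyces cerevisiae. Six parallel replicates of the pooled strains were competed in YPD at 37°C for 24 hours, and gene amplicons from the start and end populations were read by 100-nucleotide paired-end sequencing. Darwinian fitness relative to wild type was derived from changes in genotype frequencies. Genotypes required ≥ 100 starting reads, and estimates < 0.5 were set to 0.5.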
row,Variant,yeast fitness
1,G6A C24A A43C G52C C66G A69G,≤ 0.5
2,G6A C49U A65C,0.701
3,G6A C49U A65U,0.667
4,G6A C24U C55G A70U,0.624
5,G6A C62U A65C,0.763
6,G6A C31G C49A G68C,0.536
7,G6A G9C A21C C30U A45U,≤ 0.5
8,G6A C22G U47A G67U A70C,≤ 0.5
9,G6A G9A A21U C31G,≤ 0.5
10,G6A C33G C34G A43U C61A,≤ 0.5
11,G6A C30U C49A,≤ 0.5
12,G6A C34A A40U G52A A65U A70C,≤ 0.5
13,G6A C22U U35C C55A C66U,≤ 0.5
14,G6A G9C A21C C30U,≤ 0.5
15,G6A C30G A57C G58C,≤ 0.5
16,G6A C34G C61G,0.538
17,G6A C31A C55G C66A,≤ 0.5
18,G6A C22U C33U A36U A43C C60U C61G A70G,≤ 0.5
19,G6A C22U A40C,≤ 0.5
20,G6A C61A,0.66
21,G6A C61U,0.902
22,G6A C31G A43C C49A U54C C60G,≤ 0.5
23,G6A C31A U59C A70U,≤ 0.5
24,G6A G9C C11G C34U A57G,0.54

row,Variant,yeast fitness
1,G6A C33U C49A G58C A69U,≤ 0.5
2,G6A C30G C60G G68A,≤ 0.5
3,G6A C24A G38A G39C G52A,0.625
4,G6A G9C C11G C34U,≤ 0.5
5,G6A C22U C49A,≤ 0.5
6,G6A C30U C62A,≤ 0.5
7,G6A C24U A45C C61G,≤ 0.5
8,G6A C24U A42U U53G G68C,≤ 0.5
9,G6A C31A A69U,0.506
10,G6A C30U G63A G67A,≤ 0.5
11,G6A C24U C61G C66U A69U,0.568
12,G6A C22U C33A C55U C61A,≤ 0.5
13,G6A C24U A57C G68U A69C,≤ 0.5
14,G6A C34A A37C A40U,≤ 0.5
15,G6A C33A A42C,0.578
16,G6A C31G A43C C49A U54C,≤ 0.5
17,G6A C30U,0.742
18,G6A C30A,0.845
19,G6A C31A G68A,≤ 0.5
20,G6A C34G C62U G68A,≤ 0.5
21,G6A C27G A40C,0.545
22,G6A C29U A43C C46U C49U G56C,≤ 0.5
23,G6A C29G C30A U64G A69C,≤ 0.5
24,G6A C27A G50A A69U,0.542

row,Variant,yeast fitness
1,G6A C31U C46A A57U C60U,≤ 0.5
2,G6A C34G G52C A65U,≤ 0.5
3,G6A C60G A70C,0.531
4,G6A C30U A42C G48C,≤ 0.5
5,G6A C49U C55U,0.561
6,G6A C31A,0.819
7,G6A C31U,0.933
8,G6A C31G,0.975
9,G6A C29U A57G U59C C62U,≤ 0.5
10,G6A C27G C46U C60A C66G G68C,≤ 0.5
11,G6A C49U A57C A65C A70C,≤ 0.5
12,G6A C27A C30U G41C A43U C49A G63U,0.54
13,G6A C29U A43C C46U,0.623
14,G6A C22G G52C G58C A65U,≤ 0.5
15,G6A C27G A65C,0.562
16,G6A C30U C33U C46U,≤ 0.5
17,G6A C22U C29G A42G,≤ 0.5
18,G6A C22G U47A A65G,≤ 0.5
19,G6A C24G U35A G48C A69G,0.574
20,G6A C33A A37C G58A C66U G67U,≤ 0.5
21,G6A C24U U47C,0.751
22,G6A G9C A21G,0.537
23,G6A C31G C55U,0.537
24,G6A C24A U53C A57C A65U,≤ 0.5

row,Variant,yeast fitness
1,G6A C33U C34U C62G,≤ 0.5
2,G6A C55A,0.587
3,G6A C55G,0.656
4,G6A C24U C29G C66U,≤ 0.5
5,G6A G9C A42U,≤ 0.5
6,G6A C34U A65C,0.54
7,G6A C29A C62A,≤ 0.5
8,G6A C33A,0.686
9,G6A C24G C34G,≤ 0.5
10,G6A C29A C30G C61U A70G,≤ 0.5
11,G6A C30U G67A,0.586
12,G6A C34A G58C A65C A69C,≤ 0.5
13,G6A C49A,0.625
14,G6A C49G,0.904
15,G6A C31G G41A,≤ 0.5
16,G6A C62U G67C,≤ 0.5
17,G6A C27U C31G A43C C49G G52C U59A,≤ 0.5
18,G6A C29G A37U G56C G67C,≤ 0.5
19,G6A C61U A69U,0.632
20,G6A C24U G48C,0.618
21,G6A C33U A43G,≤ 0.5
22,G6A C33G C34G G41A G58C A70C,0.519
23,G6A C30U U35A A37G G38C U47A,≤ 0.5
24,G6A C34G A37G A57G A70C,≤ 0.5

row,Variant,yeast fitness
1,G6A C24U G38A C61G C66U A69U,≤ 0.5
2,G6A C34U U64A,≤ 0.5
3,G6A C22U C29G,≤ 0.5
4,G6A C27U A42U C62U,≤ 0.5
5,G6A C24U C61G C66U A70G,≤ 0.5
6,G6A C62U,0.921
7,G6A G9C C11G C27U C34U G68A,≤ 0.5
8,G6A C29U U47A G51A A57G,≤ 0.5
9,G6A C22U C61U A70G,≤ 0.5
10,G6A C46G G51A G52C C62G C66U,≤ 0.5
11,G6A C27G A36U C46U G67A,≤ 0.5
12,G6A C27U C30U,0.596
13,G6A C27G A42C,≤ 0.5
14,G6A C33G C34G C61A,0.548
15,G6A C24G,0.625
16,G6A C29G U47C U59A,≤ 0.5
17,G6A C46U G50A C61G,≤ 0.5
18,G6A C24G U35A G48C,0.54
19,G6A C66A A69C,0.565
20,G6A C22U A40C A69U,0.63
21,G6A C33G C34G,≤ 0.5
22,G6A C24U G63A,0.674
23,G6A C66A,0.879
24,G6A C66G,0.683

row,Variant,yeast fitness
1,G6A C31U G41C A42U C66U,≤ 0.5
2,G6A C24U C61A,≤ 0.5
3,G6A C27U C29A G58C,≤ 0.5
4,G6A C60G,0.601
5,G6A C60U,0.675
6,G6A C22U C27G A36G A43G,≤ 0.5
7,G6A G9A A14U G63A,0.747
8,G6A C27G A36C A42C A69C,≤ 0.5
9,G6A G9C,0.81
10,G6A C61G A70C,0.522
11,G6A C27A A36G,≤ 0.5
12,G6A C31A G41A A45U G58C,≤ 0.5
13,G6A C33A G58A A65C G67A,≤ 0.5
14,G6A C22U A42C G52A G56C,≤ 0.5
15,G6A C22G U35C C55G,≤ 0.5
16,G6A C24G C31G,0.527
17,G6A C62G A70G,≤ 0.5
18,G6A C30A C31U A45C C55G,≤ 0.5
19,G6A C31U A43U C55A,≤ 0.5
20,G6A C22G U54G A69U,≤ 0.5
21,G6A C31U C34U G52A,≤ 0.5
22,G6A C24G G50A,≤ 0.5
23,G6A C27A,0.707
24,G6A C24U A65U,≤ 0.5

row,Variant,yeast fitness
1,G6A C29U C33G G67A,≤ 0.5
2,G6A C49U G63A,0.688
3,G6A C27A A65G A70C,≤ 0.5
4,G6A C24U C61G C66U,0.724
5,G6A C31A U47C G67A,≤ 0.5
6,G6A C33G A43U,0.574
7,G6A C29U C31A C34U G56A,≤ 0.5
8,G6A C34A,0.739
9,G6A C34G,0.569
10,G6A C55A G67A,0.534
11,G6A C34G A37G U64C,≤ 0.5
12,G6A C49G C61U A69G,≤ 0.5
13,G6A C22U A42C,0.605
14,G6A C22U C34G G56C,0.693
15,G6A G9A C11G C24G U32A G52C,≤ 0.5
16,G6A C31A U47G C62A,≤ 0.5
17,G6A C46U,0.976
18,G6A C46G,0.937
19,G6A C27A C60A U64A,≤ 0.5
20,G6A C22U,0.757
21,G6A C60G G67A,0.53
22,G6A C61G G67C,0.546
23,G6A C22U C30G A36G C62U A65U,≤ 0.5
